Assay results as given in paper PMC9035732 (Photoacoustics, 2022).

How the values were obtained:
[1] = tested on: orthotopic human HCC xenograft tumors (SK-Hep1); assay: In vivo photoacoustic imaging of orthotopic human HCC xenograft tumors; parameters: species or system mouse; conditions: intravenous, peptide 300 μM in 200 μL PBS; ICG 2.46 mg/kg; λex = 774 nm
In short: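 Mice were female athymic nude mice bearing orthotopic SK-Hep1 tumors, which were first established subcutaneously in the flank. IRDye800-labeled target or control peptide was given i.v. in 200 µL PBS. Blocking groups got unlabeled peptide injected beforehand, and ICG 2.46 mg/kg i.v. served as comparator. 3D photoacoustic images (excitation 774 nm) were taken before and at 0.5, 1, 1.5, 1.75, 2, 4 and 24 h. Intensity came from 2D maximum-intensity projections, with pre-injection images as background, and was expressed as tumor/background ratio.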

[2] = tested on: orthotopic human HCC xenograft tumors (SK-Hep1); type: in vivo, mouse; conditions: 1.75 h post-injection, mean±SD, n = 8 mice per group; λex = 785 nm
In short: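 Tumors were orthotopic SK-Hep1 xenografts in female athymic nude mice; the cells were first grown subcutaneously in the hind flank. Mice received IRDye800-labeled target or control peptide i.v. Other groups were pre-blocked with unlabeled peptide or given ICG. Paired white-light and fluorescence laparoscopic images were taken at 1.75 h post-injection. Ultrasound and MR confirmed tumor location.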

Which “time of peak photoacoustic intensity in tumor post-injection” value [1] does the source give for `CC1(C)C(/C=C/C=C/C=C/C=C2\N(CCCCS(=O)(=O)O)c3ccc4ccccc4c3C2(C)C)=[N+](CCCCS(=O)(=O)[O-])c2ccc3ccccc3c21` [ICG, Indocyanine green] here?
The value was “not observed within 24 h”.

What about the “mean T/B ratio, laparoscopic fluorescence imaging” value [2] of the same compound?
Its value is 0.87 ± 0.2.
